# PKD1 inh: PKD1 (human) kinase inhibition | PKD1 kinase fluorescence polarization assay | inhibition, % (no concentration beside the values) | Q15139 | 200,000 compounds, 0.056% hits | AID 797; in the data active = inhibition above about 50%
# Wee1 degr inh: human Wee1 degradation inhibition, primary screen; HeLa Luc-Wee1K328M stability, luciferase luminescence; 100% = proteasome inhibitor MG132 effect; reporter increase, % at 5 µM; 220,000 compounds, 1.2% hits; P30291;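 active = activation above the mean of all tested compounds plus 3 SD, set per screening run, cut at about 8.8% in these data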;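 note: cells exposed to compound for 20 h before luminescence read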
# Redox H2O2 prof: compounds producing H2O2 with reducing agent – biochemical, NIH compound library profiling, artefact control for MLSCN library redox annotation, primary screen | DTT-dependent redox cycling H2O2, phenol red/HRP absorbance; 100% = 100 µM peroxide control, 0% = buffer | activation, % at 10 µM | 200,000 compounds, 0.03% hits;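 active = activation of at least 50% relative to the plate's high and low controls in the primary single-dose screen; inactive = activation below 50%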;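 note: compound incubated with DTT at 0.8 mM final as the reducing agent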
# Arbovirus anti: antivirals against arbovirus infection. arbovirus infection cell-based antiviral screen. inhibition, % at 10 µM. 200,000 compounds, 0.37% hits. AID 1251; in the data active = inhibition above about 30%
# RBBP9 inh: inhibitors of human serine hydrolase RBBP9; O75884; recombinant RBBP9, FP-Rh probe fluorescence polarization; inhibition, % at 7.94 µM; 220,000 compounds, 0.2% hits; AID 1515;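 active = inhibition above the campaign mean of all tested compounds plus 3 SD, cut at about 14% in these data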
#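 Controls: DMSO-treated enzyme wells and wells lacking RBBP9 | Material: RBBP9 protein | Technique: Fluorescence polarization | Replication: Single well per compound, no replicates | Buffer or medium: Tris-NaCl-Pluronic buffer, pH 8.0 | Timing: 30 min compound preincubation, 45 min probe labeling, 25 °C | Read-out basis: Percent inhibition from mP, scaled between DMSO and no-protein wells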
# p97 ATPase inh: blocks human p97 ATPase activity; AID 1481; 220,000 compounds, 0.42% hits; P55072; recombinant p97 ATPase, Kinase-Glo ATP luminescence, 3 h; inhibition, % at 8 µM; in the data active = inhibition above about 15%
# Hits are given with their value; - = inactive; . = no result shown. Sampled rows, rich in hits. Any-hit rate of the full collection: about 2.2%.
SMILES,PKD1 inh,Wee1 degr inh,Redox H2O2 prof,Arbovirus anti,RBBP9 inh,p97 ATPase inh
CCCCn1c(SCC(=O)Nc2cccc(C)n2)nnc1-c1ccco1,-,9.1,-,-,-,-
Cn1c(=O)n(C)c2cc(S(=O)(=O)O)ccc21,-,9.0,-,-,-,-
NS(=O)(=O)c1cccc(NC(=O)COC(=O)c2cc(-c3ccc(Cl)cc3)nc3ccccc23)c1,-,9.0,-,-,-,-
N#C/C(=C(/O)CSc1ccccn1)c1nc2ccccc2s1,-,-,-,-,-,-
CN=C(NC(=O)Nc1c(C)cccc1C)NC(=O)Nc1c(C)cccc1C,-,-,-,-,-,-
O=C(CCCn1cc([N+](=O)[O-])cn1)Nc1cccnc1,.,-,.,.,-,-
OCCC1CN(Cc2ccccc2OC2CCCC2)CCN1Cc1ccsc1 (stereo unspecified),-,-,-,-,-,-
COCC(=O)NC1(c2nnnn2CCOC(=O)Nc2ccc(Cl)cc2)CCCCC1,-,-,-,-,-,-
COc1ccc(-c2csc(Nc3ncccc3C)n2)cc1OC,-,-,-,41,-,-
O=C(/C=C/c1c(F)cccc1Cl)c1ccc(O)cc1,.,10.6,.,.,-,-
Cc1nn2c(NCCCN3CCOCC3)c3c(nc2c1-c1ccccc1)CCC3,-,-,-,-,-,-
CCOC(=O)Cc1cc(=O)[nH]c(/N=C(\N)Nc2ccc(C)cc2C)n1,-,-,-,-,-,-
CCn1c(SCC(=O)N2CCCCC2)nc(O)cc1=O,-,-,-,-,-,-
CCc1nnc(N2C(=N)SCC2=O)s1,-,-,-,-,-,-
CSCCC(NC(=O)OC(C)(C)C)C(=O)Oc1ccc2c(=O)c(-c3ccc4c(c3)OCCO4)coc2c1 (stereo unspecified),-,9.9,-,-,-,-
O=C(N/N=C/C1C(c2ccccc2)C1(Cl)Cl)c1cccc(Br)c1 (stereo unspecified),-,-,-,-,-,-
CN(C)CCC(c1ccccc1)c1ccccn1 (stereo unspecified),-,15.5,-,-,-,-
CC(=O)OCC(=O)[C@@]12OC(C)(C)O[C@@H]1C[C@H]1[C@@H]3C[C@H](F)C4=CC(=O)C=C[C@]4(C)[C@@]3(F)[C@@H](O)C[C@@]12C,-,10.8,-,-,-,-
CCCc1cc2c(OC(=O)CC)c(-c3ccc(C(=O)OCC)o3)c(=O)oc2cc1OC,-,-,-,58.5,-,-
O=C(NCCc1ccccn1)c1ccc(NS(=O)(=O)c2ccc(F)cc2)cc1,-,-,-,-,-,-
CC(C)CN(CCOc1cccc(N2C(=O)C3=C(CCCC3)C2=O)c1)CC(C)C,-,9.0,-,-,-,-
CCOC(=O)CSc1n[nH]c(=S)s1,.,-,.,.,-,14.5
Cc1cc(NC(=O)/C=C/c2ccc(Cl)cc2)no1,-,-,-,-,-,-
COc1ccc(C(=O)N[C@H](C(=O)Nc2nc3c(s2)CCCC3)C(C)C)cc1,-,10.2,-,-,-,-
NC(=O)CC[C@@H]1NC(=O)[C@H](CO)NC(=O)c2cc([N+](=O)[O-])cc(I)c2NCCC[C@@H](C(N)=O)NC(=O)[C@H](Cc2ccc(O)cc2)NC1=O,-,-,-,-,-,17.8
SMILES,PKD1 inh,Wee1 degr inh,Redox H2O2 prof,Arbovirus anti,RBBP9 inh,p97 ATPase inh
O=S(=O)(NCc1ccccc1)NCc1cccc(C(F)(F)F)c1,-,-,-,-,-,-
Cc1ccc(S(=O)(=O)c2c(N)n(CCCN(C)C)c3nc4ccccc4nc23)cc1,.,-,.,.,-,-
CSc1ncccc1C(=O)Nc1nc2ccc(S(C)(=O)=O)cc2s1,-,8.9,-,-,-,-
COC(=O)c1ccc(NC(=O)C2CCN(S(C)(=O)=O)CC2)cc1,-,10.7,-,-,-,-
O=C(NCCO)C(O)C(O)C(=O)NCCO (stereo unspecified),-,-,-,-,-,-
CC(C)(C)C(=O)NC(=S)Nc1ccccc1C(N)=O,-,11,-,-,-,-
C=CCc1c(N(CC)CC)nc(C)[nH]c1=O,.,9.3,.,.,-,-
O=C(CSc1nnc(-c2cccc(S(=O)(=O)N3CCCC3)c2)n1-c1ccccc1)Nc1ccc(C(=O)O)cc1,-,-,-,-,-,-
O=C(N/N=C/C=C/c1ccc(Br)cc1)C(O)c1ccccc1 (stereo unspecified),-,11.1,-,-,-,-
C=CCNc1ncnc2sc(SC)nc12,.,10.3,.,.,-,-
COc1cc2c(cc1NC(=O)CC1SC(N3CCCC3)=NC1=O)oc1ccccc12 (stereo unspecified),-,-,-,33.2,-,-
CC1CC(CC(=O)NC(=S)Nc2ccccc2Cl)C(=O)O1 (stereo unspecified),-,-,-,-,-,-
O=C1CSC(c2ccccn2)N1c1ccc(F)cc1F (stereo unspecified),-,9.9,-,-,-,-
C/C(=N\OC(=O)c1ccc(F)cc1)c1nccs1,-,-,-,-,-,-
Cc1ccc(C)c(NC(=O)CCC(=O)N/N=C/c2ccc3c(c2)OCO3)c1,-,10.5,-,-,-,-
CSc1ccccc1NC(=O)CO/N=C(\C)c1cc2ccccc2o1,-,-,-,38,-,-
COC(=O)c1ccc(NC(=O)CCNS(=O)(=O)c2cccc3nonc23)cc1,-,9.1,-,-,-,-
CC(=O)c1ccc(Nc2cc(C)nc3c(C)cc(C)cc23)cc1,-,10.8,-,-,-,-
COC(=O)C1=C(C)N(Cc2ccco2)C(=O)N[C@@H]1c1cccc(C(F)(F)F)c1,-,-,-,32,-,-
CCCn1c(SCC(=O)N2CCCC(C)C2)nnc1-c1ccccn1 (stereo unspecified),-,-,-,-,-,-
Cc1cc(-c2nn(-c3ccccc3F)cc2CN2CCC(O)CC2)c(C)s1,-,-,-,-,-,-
CCOC(=O)CNc1ccc(OC(F)(F)F)cc1,.,-,.,.,-,-
COc1ccc(/C=N/NC(=O)CCC(=O)Nc2ccccc2)cc1OC,-,-,-,-,-,-
CCN(Cc1ccccc1)S(=O)(=O)c1ccc(C(=O)N2CCN(c3nc4ccccc4s3)CC2)cc1,-,-,-,-,-,-
CS(=O)(=O)c1ccc2nc(NC(=O)c3cccc(NS(=O)(=O)c4ccc(F)c(F)c4)c3)sc2c1,-,-,-,65,-,-
CCCOc1ccc(CNCCCOCC)cc1OC,-,-,-,-,-,-
Cc1ccc2nc(N/C(=N/S(=O)(=O)c3ccc(F)cc3)c3ccccc3)sc2c1,-,-,-,-,-,-
Cc1cc(C(=O)N/N=C/c2ccc(-c3cccc(Cl)c3)o2)n[nH]1,.,-,.,.,-,-
O=C(c1ccco1)N1CCN(C/C=C/c2ccccc2)CC1,-,-,-,-,-,-
COCCCNC(=O)c1c(N)n(-c2ccc3c(c2)OCO3)c2nc3ccccc3nc12,-,-,-,-,-,-
